Measurements collected from several papers.
Compare with care: the assays were run in different laboratories. pIC50: −log10 of the molar value.
Cell line: A549

COc1ccccc1/C=C/CNCC(O)COc1ccncc1 (stereo not shown) — pIC50 (cell growth or viability, CCK-8; 72 h): < 4.00
C/C=C/C(=O)Nc1cc(Nc2nc(Nc3cnn(C)c3)c3sccc3n2)c(OC)cc1N(C)CCN(C)C — pIC50 (cell growth or viability, MTT): 4.59
O=C(NC(=S)Nc1ccc([N+](=O)[O-])cc1)c1ccc2ccccc2c1 — pIC50 (cell growth or viability; 48 h): 5.28
CC1=C(O)C(=O)C=C2C1=CC=C1[C@@]2(C)CC[C@@]2(C)[C@@H]3C[C@](C)(C(=O)OCCCO)CC[C@]3(C)CC[C@]12C — pIC50 (cell growth or viability, MTT; 48 h): 5.37
O=C(N/N=C/c1cccn1CCN1CCOCC1)Nc1cc2c(Nc3ccc(F)c(Cl)c3)ncnc2cc1O[C@H]1CCOC1 — pIC50 (cell growth or viability, MTT; 72 h): 5.88
COc1ccc(NC(=O)NNC(=O)c2cccc(Nc3nccc(-c4cccnc4)n3)c2)c(OC)c1 — pIC50 (cell growth or viability, MTT; 24 h): < 4.40
C=CC(=O)Nc1cc(Nc2nc(N3CCc4sccc4C3)c3cccnc3n2)c(OC)cc1N1CCSCC1 — pIC50 (cell growth or viability, MTT): 4.62
COc1cc2c(Nc3ccc(NC(=O)c4ccccc4)cc3)ncnc2cc1OCCCN1CCOCC1 — pIC50 (cell growth or viability, MTS; 48 h): 5.49
O=C(Nc1nnnn1C1CCCCC1)c1ccc2ccccc2c1 — pIC50 (cell growth or viability; 48 h): 5.95
O=C(NNC(=O)c1ccc(Nc2nccc(-c3ccc(Cl)cc3)n2)cc1)NC1CCCCC1 — pIC50 (cell growth or viability, MTT; 24 h): < 4.40
COc1ccccc1/C=C/CNCC(O)COc1ccc(C2CCCCC2)cc1 (stereo not shown) — pIC50 (cell growth or viability, CCK-8; 72 h): 4.95
C=CC(=O)N1CCC[C@@H](n2nc(-c3ccc(Oc4ccccc4)cc3)c3c(N)ncnc32)C1 — pIC50 (cell growth or viability): < 5.00
O=C(Nc1nnc(-c2cc3ccccc3[nH]2)s1)c1cc2c([nH]c3ccccc32)c(-c2ccccc2)n1 — pIC50 (cell growth or viability, MTT; 72 h): 5.52
O=C(N/N=C/c1cccn1CCN1CCCCC1)Nc1cc2c(Nc3ccc(F)c(Cl)c3)ncnc2cc1O[C@H]1CCOC1 — pIC50 (cell growth or viability, MTT; 72 h): 5.45
COc1cccc2c1C(=O)c1c(O)c3c(c(O)c1C2=O)C[C@@](O)(C(=O)CO)C[C@@H]3O[C@H]1C[C@H](N)[C@H](O)[C@H](C)O1 — pIC50 (cell growth or viability, SRB): 6.21
CN(C)c1ccc2cc(C(=O)N[C@@H](CCCNC(=N)CCl)C(=O)NCc3ccccc3)ccc2c1 — pIC50 (cell growth or viability; 48 h): 5.01
CCOc1ccc(/C=C2\SC(=S)N(CC(=O)Nc3ccccc3)C2=O)cc1 — pIC50 (cell growth or viability, MTT): 4.99
Nc1ccn([C@@H]2O[C@H](CO)[C@@H](O)C2(F)F)c(=O)n1 — pIC50 (cell growth or viability, CCK-8; 72 h): 7.82
O=C(N/N=C/c1cccn1CCN1CCCC1)Nc1cc2c(Nc3ccc(F)c(Cl)c3)ncnc2cc1O[C@H]1CCOC1 — pIC50 (cell growth or viability, MTT; 72 h): 5.62
COc1ccccc1/C=C/CNCC(O)COc1ccc2ccccc2c1 (stereo not shown) — pIC50 (cell growth or viability, CCK-8; 72 h): 4.77
Cc1ccc(C)n1-c1ccc(-c2nnc(-c3c(Cl)cccc3Cl)[nH]2)cc1 — pIC50 (cell growth or viability, MTT; 72 h): 3.64
COc1cc(C=C(C(=O)/C=C/c2ccc(OC)c(OC)c2)C(=O)/C=C/c2ccc(OC)c(OC)c2)ccc1O — pIC50 (colony formation; 9 days): > 6.70
COc1ccc(-c2csc(Nc3ccc4c(O)ncnc4c3)n2)cc1 — pIC50 (cell growth or viability, MTT): 4.60
COc1cccc(C(=O)O[C@@H]2CN3Cc4c(cc5c(c4OC)OCO5)[C@@]24C=C[C@H](OC)C[C@@H]34)c1 — pIC50 (cell growth or viability, WST-1): < 5.00
COc1ccc2c(c1)/C(=N/NC(=O)c1cc3ccccc3[nH]1)C(=O)N2 — pIC50 (cell growth or viability): 5.18
Oc1ncnc2cc(Nc3nc(-c4ccc(Br)cc4)cs3)ccc12 — pIC50 (cell growth or viability, MTT): 4.64
COCCCOC(=O)[C@]1(C)CC[C@]2(C)CC[C@]3(C)C4=CC=C5C(=CC(=O)C(O)=C5C)[C@]4(C)CC[C@@]3(C)[C@@H]2C1 — pIC50 (cell growth or viability, MTT; 48 h): 5.49
C=CC(=O)Nc1cc(Nc2nc(Nc3cnn(C)c3)c3sccc3n2)c(OC)cc1N(C)CCN(C)C — pIC50 (cell growth or viability, MTT): < 4.30
O=c1[nH]cc(F)c(=O)[nH]1 — pIC50 (cell growth or viability, MTT; 48 h): 4.43
Cc1ccc(NC(=O)CSc2nnc(Cn3cnc4c3c(=O)n(C)c(=O)n4C)n2-c2ccccc2)c(C)c1 — pIC50 (cell growth or viability, MTT): 5.13
COc1ccccc1OCCNCC(O)COc1cccc2[nH]c3ccccc3c12 (stereo not shown) — pIC50 (cell growth or viability, CCK-8; 72 h): 4.64
Cc1c(OCC(F)(F)F)ccnc1COc1ccc(NC(=O)Nc2cccc(C(F)(F)F)c2)cc1 — pIC50 (cell growth or viability, MTT; 72 h): 5.58
CC1=C(O)C(=O)C=C2C1=CC=C1[C@@]2(C)CC[C@@]2(C)[C@@H]3C[C@](C)(C(=O)OCCCBr)CC[C@]3(C)CC[C@]12C — pIC50 (cell growth or viability, MTT; 48 h): 5.31
Brc1ccc(Nc2nc(N/N=C\c3c[nH]c4ccccc34)nc(Nc3ccccc3)n2)cc1 — pIC50 (cell growth or viability, SRB; 72 h): 4.94
O=C(/N=C1\SCC(=O)N1C1CCCCC1)c1ccc2ccccc2c1 — pIC50 (cell growth or viability; 48 h): 4.72
C=CC(=O)Nc1cc(Nc2nc(N3CCOCC3)c3sccc3n2)c(OC)cc1N(C)CCN(C)C — pIC50 (cell growth or viability, MTT): < 4.30
Cc1cccc(-n2ncc(Br)c(Br)c2=O)c1 — pIC50 (cell growth or viability, resazurin; 96 h): 5.79
Cc1nc(Nc2ncc(C(=O)Nc3c(C)cccc3Cl)s2)cc(N2CCN(CCO)CC2)n1 — pIC50 (cell growth or viability, MTT; 48 h): 4.93
COc1cc(Nc2nccc(-c3cnn4nc(OC)ccc34)n2)cc(C(F)(F)F)c1 — pIC50 (cell growth or viability, ATP luminescence): 6.33
COc1cc2ncnc(Nc3ccc(F)c(Cl)c3)c2cc1NC(=O)N/N=C/CN(C)C — pIC50 (cell growth or viability, MTT; 72 h): 5.26
C=C(Cl)C(=O)Nc1cc(Nc2nc(N3CCSCC3)c3sccc3n2)c(OC)cc1N(C)CCN(C)C — pIC50 (cell growth or viability, MTT): 7.01
O=C(/C=C/C=C/c1ccc2c(c1)OCO2)N1CCCCC1 — pIC50 (cell growth or viability, SRB): 3.55
C=CC(=O)Nc1cc(Nc2nccc(-c3cn(C)c4ccccc34)n2)c(OC)cc1N(C)CCN(C)C — pIC50 (cell growth or viability, MTT): 6.42
COc1ccnc(COc2ccc(NC(=O)Nc3ccc(Cl)cc3)cc2)c1OC — pIC50 (cell growth or viability, MTT; 72 h): 4.98
CS(=O)(=O)c1ccc(-n2cc(/C=N/N=c3\[nH]c(-c4ccc(Br)cc4)cs3)c(-c3ccc(Br)cc3)n2)cc1 — pIC50 (cell growth or viability, MTT; 48 h): 5.03
CCN(CC)CCNC(=O)c1c(C)[nH]c(/C=C2\C(=O)Nc3ccc(F)cc32)c1C — pIC50 (cell growth or viability): 5.51
COc1cc([C@@H]2c3cc4c(cc3[C@@H](O[C@@H]3O[C@@H]5CO[C@@H](C)O[C@H]5[C@H](O)[C@H]3O)[C@H]3COC(=O)[C@H]23)OCO4)cc(OC)c1O — pIC50 (cell growth or viability, MTT; 72 h): 5.70
CCN(CC)C/C=N/NC(=O)Nc1cc2c(Nc3ccc(F)c(Cl)c3)ncnc2cc1O[C@H]1CCOC1 — pIC50 (cell growth or viability, MTT; 72 h): 5.36
COCCCOc1ccnc(COc2ccc(NC(=O)Nc3cc(F)cc(F)c3)cc2)c1C — pIC50 (cell growth or viability, MTT; 72 h): 4.35
NS(=O)(=O)OC[C@@H]1C[C@@H](n2ccc3c(N[C@H]4CCc5ccccc54)ncnc32)C[C@@H]1O — pIC50 (cell growth or viability, CCK-8; 72 h): 6.10
COCCCOc1ccnc(COc2ccc(NC(=O)Nc3ccc(Cl)c(C(F)(F)F)c3)cc2)c1C — pIC50 (cell growth or viability, MTT; 72 h): 5.21
COc1cc2ncnc(Nc3ccc(F)c(Cl)c3)c2cc1NC(=O)N/N=C/c1cccn1CCCN1CCCCC1 — pIC50 (cell growth or viability, MTT; 72 h): 5.51
O=C(NC(=S)N1CCCCC1)c1ccc2ccccc2c1 — pIC50 (cell growth or viability; 48 h): 5.23
Cc1c(OCC(F)(F)F)ccnc1COc1ccc(NC(=O)Nc2cc(F)cc(F)c2)cc1 — pIC50 (cell growth or viability, MTT; 72 h): 5.12
CCN(CC)CCCn1cccc1/C=N/NC(=O)Nc1cc2c(Nc3ccc(F)c(Cl)c3)ncnc2cc1OC — pIC50 (cell growth or viability, MTT; 72 h): 5.62
COc1ccc2c(c1)/C(=N/NC(=O)c1cc3ccccc3[nH]1)C(=O)N2C — pIC50 (cell growth or viability): 5.71
O=C(N/N=C/CN1CCCC1)Nc1cc2c(Nc3ccc(F)c(Cl)c3)ncnc2cc1O[C@H]1CCOC1 — pIC50 (cell growth or viability, MTT; 72 h): 5.19
O=C1NCCc2[nH]c(-c3ccncc3)cc21 — pIC50 (cell growth or viability): < 5.00
